Measured values: ChEMBL document CHEMBL3272122, “4-(6-Methoxy-2-naphthyl)butan-2-one and related analogues, a novel structural class of antiinflammatory compounds” (1978)
Activity calls are given as the source filed them. The rule behind the calls is not given here.

Experiments:
Rattus norvegicus [1] = experiment: Antiinflammatory activity in Wistar rat assessed as inhibition of cotton pellet-induced granuloma formation at 50 mg/kg, po after 5 days relative to control; format: functional; conditions: for inhibition in vivo at 50 mg/kg: 120 h
Outline: (§1)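 Preweighed sterile cotton wool pellets were implanted subcutaneously in rats, one on each side of a ventral midline incision. Compounds were suspended in 0.7% methylcellulose and given orally once daily on days 0–5, starting 2–3 h before implantation; controls received vehicle (10 mL/kg). On day 6 the pellets were removed and dried at 80 °C to constant weight. Mean granuloma per rat was compared with controls by Student's t test.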

Rattus norvegicus [2] = experiment: Antiinflammatory activity in Wistar rat assessed as inhibition of cotton pellet-induced granuloma formation at 3 mg/kg, po after 5 days relative to control; format: functional, organism-based; set-up: dose 3 mg/kg; outline: as §1
Rattus norvegicus [3] = experiment: Antiinflammatory activity in Wistar rat assessed as inhibition of cotton pellet-induced granuloma formation at 100 mg/kg, po after 5 days relative to control; format: functional; conditions: 120 h; outline: as §1
Rattus norvegicus [4] = experiment: Antiinflammatory activity in rat assessed as inhibition of carrageenan-induced paw edema at 300 mg/kg, po relative to control; format: functional
Outline: (§2)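 Carrageenan paw edema in rats, compounds given orally. Edema is expressed as percent inhibition.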

Rattus norvegicus [5] = experiment: Antiinflammatory activity in rat assessed as inhibition of carrageenan-induced paw edema at 100 mg/kg, po relative to control; format: functional; outline: as §2
Rattus norvegicus [6] = experiment: Antiinflammatory activity in rat assessed as inhibition of carrageenan-induced paw edema at 15 mg/kg, po relative to control; format: functional; outline: as §2
Rattus norvegicus [7] = experiment: Antiinflammatory activity in Wistar rat assessed as inhibition of cotton pellet-induced granuloma formation at 10 mg/kg, po after 5 days relative to control; format: functional; conditions: 120 h; outline: as §1
Rattus norvegicus [8] = species on record: Rattus norvegicus; experiment: animal or person; conditions: Wistar, po, 120 h, read-out: INH
Rattus norvegicus [9] = species on record: Rattus norvegicus; experiment: animal or person; conditions: po, read-out: INH

In the case of `CC(=O)/C=C/c1ccc2cc(C)ccc2c1`, the inhibition in vivo at 50 mg/kg (Rattus norvegicus [1]) is reported as 29%.
For `COc1ccc(CCC(C)=O)c2ccccc12`, the inhibition in vivo at 50 mg/kg (Rattus norvegicus [1]) was 0%.
Molecule `COc1ccc2cc(CCC(C)OC(C)=O)ccc2c1` (stereo not drawn) has an inhibition in vivo at 50 mg/kg (Rattus norvegicus [1]) of 38%.
With `CC(=O)Oc1ccccc1C(=O)O` [ASPIRIN] the inhibition (Rattus norvegicus [2]) was “inactive”, the inhibition in vivo at 100 mg/kg (Rattus norvegicus [3]) was 5% and the inhibition in vivo at 300 mg/kg (Rattus norvegicus [4]) was 31%.
For `COc1ccc2cc(/C=C/C(C)=O)ccc2c1`, the inhibition in vivo at 50 mg/kg (Rattus norvegicus [1]) was 18% and the inhibition in vivo at 100 mg/kg (Rattus norvegicus [5]) was 50%.
With `COc1ccc2cc(CCC3(C)OCCO3)ccc2c1` the inhibition in vivo at 50 mg/kg (Rattus norvegicus [1]) was 22%.
`COc1ccc2cc(CCC(C)=O)ccc2c1` [NABUMETONE] showed an inhibition in vivo at 50 mg/kg (Rattus norvegicus [1]) of 39% and an inhibition in vivo at 15 mg/kg (Rattus norvegicus [6]) of 37%.
Work on `COc1ccc2cc(CC/C(C)=N\O)ccc2c1` yielded an inhibition in vivo at 50 mg/kg (Rattus norvegicus [1]) of 15%.
`CC(=O)CCc1ccc2cc(OC(C)=O)ccc2c1` showed an inhibition in vivo at 50 mg/kg (Rattus norvegicus [1]) of 2%.
Molecule `CC(=O)CC(C)c1ccc2cc(C)ccc2c1` (stereo not drawn) has an inhibition in vivo at 50 mg/kg (Rattus norvegicus [1]) of 11%.
For `CC(=O)CCc1ccc2cc(O)ccc2c1`, the inhibition in vivo at 50 mg/kg (Rattus norvegicus [1]) was 5%.
With `COc1ccc2ccccc2c1CCC(C)=O` the inhibition in vivo at 50 mg/kg (Rattus norvegicus [1]) was 10%.
In the case of `CCC(=O)CCc1ccc2cc(OC)ccc2c1`, the inhibition in vivo at 50 mg/kg (Rattus norvegicus [1]) is reported as 7%.
With `COc1ccc2cc(CCC(C)O)ccc2c1` (stereo not drawn) the inhibition in vivo at 50 mg/kg (Rattus norvegicus [1]) was 32%.
With `CNC(=O)Oc1ccc2cc(CCC(C)=O)ccc2c1` the inhibition (Rattus norvegicus [2]) was “inactive” and the inhibition in vivo at 50 mg/kg (Rattus norvegicus [1]) was 21%.
`COc1ccc2cc(C(C)CC(C)=O)ccc2c1` (stereo not drawn) was tested, and the inhibition in vivo at 50 mg/kg (Rattus norvegicus [1]) was 24% and the inhibition in vivo at 100 mg/kg (Rattus norvegicus [5]) was 36%.
For `CC(=O)CCc1ccc2cc(Cl)ccc2c1`, the inhibition in vivo at 50 mg/kg (Rattus norvegicus [1]) was 53%.
`CCOc1ccc2cc(CCC(C)=O)ccc2c1` showed an inhibition in vivo at 50 mg/kg (Rattus norvegicus [1]) of 12%.
Molecule `Cc1ccc2cc(CCC(C)O)ccc2c1` (stereo not drawn) has an inhibition in vivo at 50 mg/kg (Rattus norvegicus [1]) of 35%.
`COc1ccc2cc(CCC(C)(C)O)ccc2c1` gave an inhibition in vivo at 50 mg/kg (Rattus norvegicus [1]) of 3%.
With `CC(=O)CCc1ccc2ccccc2c1` the inhibition in vivo at 50 mg/kg (Rattus norvegicus [1]) was 20%.
For `COc1ccc2cc(CCC(C)OC(=O)CC(C)(C)CC(=O)O)ccc2c1` (stereo not drawn), the inhibition in vivo at 50 mg/kg (Rattus norvegicus [1]) was 26%.
In the case of `C[C@]12CCC(=O)C=C1CC[C@@H]1[C@@H]2[C@@H](O)C[C@@]2(C)[C@H]1CC[C@]2(O)C(=O)CO` [HYDROCORTISONE], the inhibition in vivo at 10 mg/kg (Rattus norvegicus [7]) is reported as 30% and the inhibition (Rattus norvegicus [2]) is reported as “inactive”.
`CC(=O)CCc1ccc2cc(C)ccc2c1` gave an inhibition in vivo at 50 mg/kg (Rattus norvegicus [1]) of 34%.
For `COc1ccc2cc(CCC(C)OC(=O)c3cc(OC)c(OC)c(OC)c3)ccc2c1` (stereo not drawn), the inhibition in vivo at 50 mg/kg (Rattus norvegicus [1]) was 41%.
For `COc1ccc2cc([C@H](C)C(=O)O)ccc2c1` [NAPROXEN], the inhibition in vivo at 30 mg/kg (Rattus norvegicus [8]) was 46%, the inhibition (Rattus norvegicus [2]) was “inactive” and the inhibition in vivo at 6 mg/kg (Rattus norvegicus [9]) was 30%.
With `COc1ccc2cc(CC(C)C(C)=O)ccc2c1` (stereo not drawn) the inhibition in vivo at 50 mg/kg (Rattus norvegicus [1]) was 7%.
For `CCC(CC(C)=O)c1ccc2cc(OC)ccc2c1` (stereo not drawn), the inhibition in vivo at 50 mg/kg (Rattus norvegicus [1]) was 20%.
In the case of `COc1ccc2cc(CC(=O)O)ccc2c1`, the inhibition (Rattus norvegicus [1]) is reported as “Active”.
